According to ChEMBL document CHEMBL2311442, “Identification of novel antimycobacterial chemical agents through the in silico multi-conformational structure-based drug screening of a large-scale chemical library” (Eur J Med Chem, 2013):
The source made the active and inactive calls. The calls are words filed in the database; no cut-off is given here.

How the values were obtained:
[1] = test system: MDCK; assay: Cytotoxicity against MDCK at 50 uM after 1 day by CCK8 assay; format: cell-based, Canis lupus familiaris; conditions: dog, 24 h
Outline: (§1)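 MDCK (5.0 x 10^3/well) and SH-SY5Y (1.5 x 10^4/well) in DMEM with 10% FBS, penicillin/streptomycin, 2 mM glutamine. Starved in 0.25% FBS (MDCK overnight, SH-SY5Y 2 days), then given compound at 50 uM in 0.25% FBS medium. Exposure: MDCK 1 day, SH-SY5Y 2 days. CCK-8 added, 3 h, WST-8 formazan A450. Isoniazid 50 uM control; mean ± SEM, n=4; Dunnett's test.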

[2] = test system: Escherichia coli; assay: Toxicity against Escherichia coli BL21 at 50 uM after 24 hrs
[3] = Cytotoxicity against human SH-SY5Y at 50 uM after 2 days by CCK8 assay; format: cell-based; conditions: 48 h; outline: as §1
[4] = test system: Mycobacterium vanbaalenii; assay: Growth inhibition of Mycobacterium vanbaalenii at 50 uM after 18 hrs; format: functional; conditions: Mycolicibacterium vanbaalenii
Outline: (§2)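 Mycobacteria grown overnight or 2 days at 37 C, 300 rpm in 3.7% brain heart infusion broth; M. smegmatis diluted 8x before seeding. Diluted culture incubated with compound (M. vanbaalenii 50 uM, M. smegmatis 100 uM). Controls: 0.3% DMSO (negative), isoniazid (positive). A595 read at 4, 8, 18, 24 h. Mean ± SEM of four experiments; Dunnett's test.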

[5] = test system: Mycobacterium vanbaalenii; assay: Growth inhibition of Mycobacterium vanbaalenii at 50 uM up to 24 hrs; format: functional; conditions: Mycolicibacterium vanbaalenii; outline: as §2
[6] = test system: Mycobacterium vanbaalenii; assay: Antimycobacterial activity against Mycobacterium vanbaalenii incubated up to 24 hrs; format: functional, Mycolicibacterium vanbaalenii
Outline: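 M. vanbaalenii grown overnight or 2 days at 37 C, 300 rpm in 3.7% brain heart infusion broth, diluted, then incubated in medium with compound across a dose range. Growth read as A595 at 4, 8, 18 and 24 h; growth rate (%) taken from 24 h culture. IC50 from dose-response; mean ± SD, four independent experiments.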

[7] = test system: Escherichia coli; assay: Toxicity against Escherichia coli JM 109 at 50 uM after 24 hrs; format: organism-based; conditions: in vivo
[8] = test system: Mycolicibacterium smegmatis; assay: Growth inhibition of Mycobacterium smegmatis at 100 uM after 24 hrs; format: functional, organism-based; outline: as §2
[9] = biological target: T1, Enoyl-[acyl-carrier-protein] reductase [NADH] (Mycobacterium tuberculosis, UniProt P9WGR1); assay: Inhibition of Mycobacterium tuberculosis InhA
T1 sequence (P9WGR1 whole entry): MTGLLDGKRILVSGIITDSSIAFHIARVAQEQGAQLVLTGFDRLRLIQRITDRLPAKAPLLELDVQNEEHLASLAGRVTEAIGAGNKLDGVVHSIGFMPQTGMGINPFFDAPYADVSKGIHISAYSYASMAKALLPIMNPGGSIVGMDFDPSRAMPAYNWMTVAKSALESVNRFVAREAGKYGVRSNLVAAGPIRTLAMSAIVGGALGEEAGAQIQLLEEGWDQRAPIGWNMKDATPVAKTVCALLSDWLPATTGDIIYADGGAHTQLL

[10] = biological target: T2, Thymidylate kinase (Mycobacterium tuberculosis, UniProt P9WKE1); assay: Inhibition of Mycobacterium tuberculosis thymidine monophosphate kinase
T2 sequence (P9WKE1 whole entry): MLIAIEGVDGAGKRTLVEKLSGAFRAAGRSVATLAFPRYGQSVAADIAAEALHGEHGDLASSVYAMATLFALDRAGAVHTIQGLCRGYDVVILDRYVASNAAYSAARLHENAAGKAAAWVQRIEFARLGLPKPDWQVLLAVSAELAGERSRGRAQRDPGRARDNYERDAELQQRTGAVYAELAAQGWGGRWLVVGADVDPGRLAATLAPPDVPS

## Cc1ccc(Nc2nc(Nc3ccc(C)cc3)nc(Sc3nnc(C)s3)n2)cc1
[1]
  Activity: Toxic
[2]
  Activity: Non-toxic
[3]
  Activity: Toxic
[4]
  growth inhibition (GI): Active
[5]
  growth inhibition (GI): Active
[6]
  IC50: 22 µM
[7]
  Activity: Non-toxic
[8]
  growth inhibition (GI): Active

## NC(=O)C1=CN([C@@H]2O[C@H](COP(=O)(O)OP(=O)(O)OC[C@H]3O[C@@H](n4cnc5c(N)ncnc54)[C@H](O)[C@@H]3O)[C@@H](O)[C@H]2O)C=C[C@H]1C(=O)c1ccncc1
[9]
  Ki: 0.00075 µM

## Cc1cn([C@H]2C[C@H](CN=[N+]=[N-])[C@@H](COP(=O)(O)O)O2)c(=O)[nH]c1=O
[10]
  Ki: 10 µM

## NNC(=O)c1ccncc1 [ISONIAZID]
[4]
  growth inhibition (GI): Active
[6]
  IC50: 2.6 µM
[8]
  growth inhibition (GI): Active

## CCCc1cc(=O)oc2cc(OCC(=O)OCc3ccccc3)c(Cl)cc12
[5]
  growth inhibition (GI): inactive

## COc1ccc(-c2cc3ccccc3oc2=O)cc1NC(=O)COc1ccc(Cl)cc1C
[5]
  growth inhibition (GI): inactive

## O=C(Oc1cccc2cccnc12)c1ccc(S(=O)(=O)c2ccc(Cl)cc2)cc1
[1]
  Activity: Non-toxic
[2]
  Activity: Non-toxic
[3]
  Activity: Non-toxic
[4]
  growth inhibition (GI): Active
[5]
  growth inhibition (GI): Active
[6]
  IC50: 20 µM
[7]
  Activity: Non-toxic
[8]
  growth inhibition (GI): Active

## O=C(Nc1ccc(OCc2ccccc2)cc1)C1CCN(C(=O)c2ccc([N+](=O)[O-])cc2)CC1
[5]
  growth inhibition (GI): inactive

## CCCCc1cc(=O)oc2cc(OCC(=O)OCC)c(Cl)cc12
[5]
  growth inhibition (GI): inactive

## CC(C)Oc1cccc(-c2cc(C(=O)NCCc3ccc(S(N)(=O)=O)cc3)c3ccccc3n2)c1
[1]
  Activity: Non-toxic
[2]
  Activity: Non-toxic
[3]
  Activity: Non-toxic
[4]
  growth inhibition (GI): Active
[5]
  growth inhibition (GI): Active
[6]
  IC50: 15 µM
[7]
  Activity: Non-toxic
[8]
  growth inhibition (GI): Active

## CCc1cc(=O)oc2cc(OCC(=O)OCc3ccccc3)c(Cl)cc12
[4]
  growth inhibition (GI): Active
[5]
  growth inhibition (GI): Active
[8]
  growth inhibition (GI): inactive

## COC(=O)COc1ccc(NC(=O)c2ccc(C(C)(C)C)cc2)cc1
[5]
  growth inhibition (GI): inactive

## CCOc1ccc(NC(=O)CSc2nc3ccc(NC(=O)c4ccccc4C)cc3s2)cc1
[5]
  growth inhibition (GI): inactive
